Experimental data reported in ChEMBL document CHEMBL1138768, “A locally active antiinflammatory macrolide (MLD987) for inhalation therapy of asthma” (J Med Chem, 2004).

Columns and labels:
[1] = Inhibitory activity against IL-5 production (Anti-CD3 monoclonal antibody stimulated and cultured CD4 positive cells purified from human peripheral blood mononuclear cell); type: functional, cell-based
[2] = species on record: Rattus norvegicus; test: Intratracheal dose that inhibits by 50% the allergen OA-induced eosinophil influx in to the airway lumen of actively sensitized rats after -1h, +24h treatment schedule; type: functional; conditions: Trachea, inhaled or nasal
In short: (§1)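 Actively sensitized Brown-Norway rats challenged with ovalbumin (OA). Compound given intratracheally, orally or i.v. either 1 h or 6 h before challenge, with a second dose 24 h after challenge. Eosinophils counted in bronchoalveolar lavage fluid; ED50 is the dose inhibiting OA-induced eosinophil influx by 50%; n = 5–20 rats.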

[3] = Inhibitory activity against IFN-gamma production (Anti-CD3 monoclonal antibody stimulated and cultured CD4 positive cells purified from human peripheral blood mononuclear cell); type: functional, cell-based
[4] = tested on: Rattus norvegicus; test: Oral dose that inhibits by 50% the allergen OA-induced eosinophil influx in to the airway lumen of actively sensitized rats after -6h, +24h treatment schedule; type: functional; in short: as §1
[5] = tested on: PBMC; test: Inhibitory activity against murine mixed lymphocyte reaction; conditions: Mus musculus
[6] = tested on: Rattus norvegicus; test: Oral dose that inhibits by 50% the allergen OA-induced eosinophil influx in to the airway lumen of actively sensitized rats after -1h, +24h treatment schedule; type: functional; in short: as §1
[7] = tested on: Rattus norvegicus; test: Intravenous dose that inhibits by 50% the allergen OA-induced eosinophil influx in to the airway lumen of actively sensitized rats after -1h, +24h treatment schedule; type: functional; in short: as §1
[8] = Inhibitory activity against PPD-induced proliferation of human peripheral blood mononuclear cell (HPBMNC); type: functional
In short: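 Human peripheral blood mononuclear cells isolated from blood, stimulated with PPD (M. tuberculosis purified protein derivative). Proliferation read after 5 days in medium with 20% fetal calf serum. Mean IC50 ± SEM (n = 3–6) or the mean of two experiments.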

[9] = species on record: Rattus norvegicus; test: Intratracheal dose that inhibits by 50% the allergen OA-induced eosinophil influx in to the airway lumen of actively sensitized rats after -6h, +24h treatment schedule; type: functional; conditions: Trachea, inhaled or nasal; in short: as §1
[10] = tested on: Rattus norvegicus; test: Intravenous dose that inhibits by 50% the allergen OA-induced eosinophil influx in to the airway lumen of actively sensitized rats after -6h, +24h treatment schedule; type: functional; in short: as §1
[11] = Inhibitory activity against calcineurin phosphatase; parameters: species or system Homo sapiens
[12] = Inhibitory activity against IL-2 receptor in human T-cell jurkat cell line stimulated by phytohemagglutininin and phorbol myristate acetate; type: cell-based
In short: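 Jurkat human T-cell line carrying an IL-2 reporter gene, stimulated with phytohemagglutinin plus phorbol myristate acetate. Values are mean IC50 ± SEM (n = 3–6) or the mean of two experiments.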

Structure (SMILES)	IC50 [1] [nM]	ED50 [2] [mg/kg]	IC50 [3] [nM]	ED50 [4] [mg/kg]	IC50 [5] [nM]	ED50 [6] [mg/kg]	ED50 [7] [mg/kg]	IC50 [8] [nM]	ED50 [9] [mg/kg]	ED50 [10] [mg/kg]	Ki [11] [nM]	IC50 [12] [nM]
CCCC1O[C@@H]2C[C@H]3[C@@H]4CCC5=CC(=O)C=C[C@]5(C)[C@H]4[C@@H](O)C[C@]3(C)[C@]2(C(=O)CO)O1 (stereo not given in full) [BUDESONIDE]	0.12	0.5	0.32	–	–	–	–	–	–	–	–	–
C=CC[C@@H]1/C=C(\C)C[C@H](C)C[C@H](OC)[C@H]2O[C@@](O)(C(=O)C(=O)N3CCCC[C@H]3C(=O)O[C@H](/C(C)=C/[C@@H]3CC[C@@H](O)[C@H](OC)C3)[C@H](C)[C@@H](O)CC1=O)[C@H](C)C[C@@H]2OC [TACROLIMUS ANHYDROUS]	0.06	0.3	0.06	3	0.29	10	0.3	0.18	0.3	0.3	35	0.19
